For series [1], the system named is DU-145 cell line (human prostate carcinoma). The series can be described thus: MTT cytotoxicity assay, DU-145. Type of series: cell-based. A digest of the protocol:
(§1)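 Cells (1 × 10^4 per well in 0.2 mL medium) were exposed to test compounds, pre-dissolved in DMSO, at 0.01–1 mM for 24 h. Compounds were then washed out with three PBS washes, and MTT was read at once. Five replicates per concentration, each repeated at least three times; IC50 given as mean + SD. MCF7, A549 and HaCaT were grown in DMEM with 10% FBS and 1% streptomycin/penicillin. DU-145 and HEK293T were grown in MEM with 10% FBS. All cultures were kept at 37 °C, 5% CO2.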

In series [2] the test system is HEK293T cell line (human embryonic kidney). The series can be described thus: MTT cytotoxicity assay, HEK293T. The conditions noted are these: 24 h. It is filed as cell-based. A digest of the protocol: as §1
In general terms: Tetrazolium dyes change colour on reduction, which living cells bring about.

The test system of series [3] is A549 cell line (human lung adenocarcinoma). Nature of the series: MTT cytotoxicity assay, A549. It is filed as cell-based. In outline:
as §1

Series [4] has as its system MCF7 cell line (human breast adenocarcinoma). Nature of the series: MTT cytotoxicity assay, MCF7. Type of series: cell-based. A digest of the protocol:
as §1

Series [5] concerns HaCat (human keratinocyte). The series can be described thus: MTT cytotoxicity assay, HaCat. It is filed as cell-based. The conditions noted are these: 24 h. A digest of the protocol:
as §1

Series [6] is described as follows: Stability in DMSO solution by FT-IR. It is filed as physicochemical. The conditions noted are these: 2% solution in DMSO, 0-96 h, qualitative. A digest of the protocol: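 ATR FT-IR of 2% solutions of the complexes in DMSO, one drop on the diamond plate, recorded at 1, 24, 48, 72 and 96 h. Settings: 2 cm−1 resolution, 128 scans, 4000–400 and 600–100 cm−1, room temperature. Solution spectra were compared with the solid-state spectra; qualitative only.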

A short description of series [7]: Stability in DMSO/H2O. It is filed as physicochemical. In outline: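 UV-Vis spectra of the complexes in DMSO/H2O (9:1, v/v) at room temperature, recorded right after dissolving and at 48 and 96 h. Full range recorded at 10−6 M; d–d bands recorded at 10−4 M.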
Series [8] relates to HEK293T and HaCat normal cell lines. Nature of the series: Cytotoxicity toward normal cell lines, stated in words. It is filed as cell-based, human. A digest of the protocol: as §1
Series [9] deals with DU-145 cells. Nature of the series: Mitochondrial membrane potential, JC-10 assay. It is filed as cell-based, human. The conditions noted are these: DU-145, compounds at IC50, 24 h, JC-10 emission ratio 570 nm/530 nm. A digest of the protocol:
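DU-145 cells were seeded at 1 × 10^4 per 0.2 mL. After 24 h the medium was replaced with test compound solutions, gentamicin (0.5 mg mL−1, positive control) or ciprofloxacin (10 μg mL−1, negative control), then incubated 24 h at 37 °C, 5% CO2. Cells were PBS-washed twice and loaded with JC-10 for 1 h. Emission read at λex 540/λem 570 nm and λex 485/λem 530 nm; red/green ratio reported as mean + SD.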

In series [10] the test system is DU-145 cells. The series can be described thus: ROS generation, H2DCF-DA assay. Type of series: cell-based, human. The conditions noted are these: DU-145, 24, 48 and 72 h, c = 1 μM. A digest of the protocol:
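DU-145 prostate carcinoma cells grown in MEM with 10% FBS at 37 °C, 5% CO2, seeded in 96-well plates. Cells were exposed continuously to test compound (copper complexes or free ligands), then loaded with the H2DCF-DA probe. ROS was read by fluorescence, with work done in darkness. Signal was related to an untreated negative control and an extra-H2O2 positive control.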

The mark [11] stands for this setting: DU145, cancer cell line, 24 h, MTT.
[12] abbreviates: HEK293T, non-cancerous cell line, MTT.
Setting [13] is: A549, cancer cell line, 24 h, MTT.
Setting [14] is: MCF7, cancer cell line, 24 h, MTT.
[15] abbreviates: HaCat, non-cancerous cell line, MTT.

Entries after “also recorded” stand apart in the source; their conditions may differ. A value given as a limit tells only on which side of the number the result lay.

As to `OCc1ccccn1` [2-Pyridinemethanol, 2-pyridinemethanol], the IC50 (in general, the concentration needed to halve the response being measured) was above 1000 µM in series [1] (Homo sapiens, DU-145, 24 h); above 1000 µM in series [2] (Homo sapiens, HEK-293T); above 1000 µM in [3] (Homo sapiens, A549, 24 h); above 1000 µM in series [4] (Homo sapiens, MCF7, 24 h); above 1000 µM in [5] (Homo sapiens, HaCaT).

Take [Cu4OCl6(etpy)4] [Complex 2]: the IC50 in [1] (setting [11]), in series [2] (setting [12]), in [3] (setting [13]), in [4] (setting [14]) and in [5] (setting [15]) was above 1000 µM in each case. Further, the “Activity toward DU-145 cancer cells” value in series [1] was “inactive”. For the same molecule, the “Stability in DMSO solution” value in series [6] was “turns into complex 1”. Further, the “Stability in DMSO/H2O solution” value in series [7] (DMSO/H2O 9:1 v/v, room temperature, 0 min, 48 h and 96 h, UV-Vis) is listed as “turns into complex 1”. The “Structure after dissolving in biological medium” value in [7] (biological medium, confirmed by UV-Vis and FT-IR) is given as “adopts the same structure as compound 1”.

As to trans-[CuCl2(etpy)2] [Complex 1], the IC50 in series [1] (setting [11]), in series [2] (setting [12]), in series [3] (setting [13]), in series [4] (setting [14]) and in [5] (setting [15]) was above 1000 µM throughout. Moreover, the “Activity toward DU-145 cancer cells” value in [1] is “inactive”. The “Toxicity towards normal (healthy) cells” value in series [8] is “did not exhibit toxicity; also recorded: nontoxic”. Besides, the “Reduction of mitochondrial membrane potential” value (shortened to “Reduction”) in series [9] is reported as “least effect”. Besides, the “ROS generation compared to negative control (order)” value in series [10] is “complex 1 > complex 3 > 2-pyridineethanol > 2-ethylpyridyne”.

Regarding `N.N.[Cl][Pt][Cl]` [Cisplatin, cisplatin, reference compound], the IC50 in series [1] (setting [11]) is 98.3 ± 1.3 µM; in series [2] (setting [12]), 21 ± 1.8 µM; in series [3] (setting [13]), 57 ± 1.3 µM; in series [4] (setting [14]) it was 50.9 ± 2.6 µM; in series [5] (setting [15]), 13.3 ± 1.1 µM.

As to `CCc1ccccn1` [2-Ethylpyridine, 2-ethylpyridine], the IC50 in series [1] (Homo sapiens, DU-145, 24 h) is above 1000 µM; in series [2] (Homo sapiens, HEK-293T), above 1000 µM; in series [3] (Homo sapiens, A549, 24 h) it was above 1000 µM; in series [4] (Homo sapiens, MCF7, 24 h) it was above 1000 µM; in series [5] (Homo sapiens, HaCaT), above 1000 µM. Also, the “Reduction” value in series [9] is on record as “most significantly reduced”. For the same molecule, the “ROS generation compared to negative control (order)” value in series [10] was “complex 1 > complex 3 > 2-pyridineethanol > 2-ethylpyridyne”.

As for `OCCc1ccccn1` [2-Pyridineethanol, 2-pyridineethanol], the IC50 in series [1] (Homo sapiens, DU-145, 24 h) is above 1000 µM; in series [2] (Homo sapiens, HEK-293T) it was above 1000 µM; in series [3] (Homo sapiens, A549, 24 h) it was above 1000 µM; in [4] (Homo sapiens, MCF7, 24 h) it was above 1000 µM; in series [5] (Homo sapiens, HaCaT), above 1000 µM. Besides, the “Reduction” value in series [9] is listed as “most significantly reduced”. Besides, in series [10], the “ROS generation compared to negative control (order)” value is listed as “complex 1 > complex 3 > 2-pyridineethanol > 2-ethylpyridyne”.

These data come from paper PMC9516696 (RSC Advances, 2022).
